Test results taken from ChEMBL document CHEMBL1165951, “Improved synthesis and in vitro/in vivo activities of natural product-inspired, artificial glutamate analogs” (Bioorg Med Chem, 2010).
Activity calls are given as the source filed them. The rule behind the calls is not given here.

Experiments:
[1] = molecular target: Glutamate NMDA receptor (Rattus norvegicus) (UniProt P35439+Q00959+Q00960+Q00961+Q62645+Q8VHN2+Q9R1M7); assay: Binding affinity to rat brain NMDA receptor at 10 uM by radioligand displacement assay
Summary of the method: (§1)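 Radioligand displacement at AMPA, kainate and NMDA ionotropic glutamate receptor sites in rat brain synaptic membranes, with test compound at 1 × 10−5 M.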

[2] = species: Rattus norvegicus; assay: Binding affinity to rat brain AMPA receptor at 10 uM by radioligand displacement assay; summary of the method: as §1
[3] = system: Mus musculus; assay: Effect on neurological behavior in mouse assessed as induction of hyperactivity at 20 ug, icv up to 50 mins; format: functional, organism-based
Summary of the method: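 Racemic analog given to mice as a single intracranial (ICV) injection of 20 μg/mouse. Behaviour was then observed, with the type and duration of any change in activity recorded. Animals were kept according to the NRC Guide for the Care and Use of Laboratory Animals.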

[4] = species: Rattus norvegicus; assay: Binding affinity to rat brain kainate receptor at 10 uM by radioligand displacement assay; summary of the method: as §1
[5] = species: Rattus norvegicus; assay: Binding affinity to glutamate receptor in rat hippocampal neurons assessed as reduction of action potential firing frequency at 10 uM by current- and voltage-clump electrophysiological analysis; format: tissue-based; conditions: Hippocampus
Summary of the method: (§2)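 Cultured hippocampal neurons were recorded by current clamp, read as action potential firing frequency, and by voltage clamp, read as charge transfer during spontaneous excitatory synaptic currents. The value is the percent reduction, n = 3.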

[6] = species: Rattus norvegicus; assay: Binding affinity to glutamate receptor in rat hippocampal neurons assessed as reduction of spontaneous excitatory synaptic current at 10 uM by current- and voltage-clump electrophysiological analysis; format: tissue-based; conditions: Hippocampus; summary of the method: as §2

| SMILES | Activity [1] | Activity [2] | Activity [3] | Activity [4] | inhibition [5] [%] | inhibition [6] [%] |
| --- | --- | --- | --- | --- | --- | --- |
| O=C(O)C[C@]12O[C@@H]3CCCO[C@@H]3[C@H]1CN[C@@H]2C(=O)O | inactive | inactive | Active | inactive |  |  |
| O=C(O)C[C@]12O[C@@H]3CCCN[C@@H]3[C@H]1CN[C@@H]2C(=O)O (relative stereo) |  |  | inactive |  |  |  |
| O=C(O)C[C@]12O[C@@H]3CCCCN[C@@H]3[C@H]1CN[C@@H]2C(=O)O (relative stereo) |  |  | inactive |  |  |  |
| O=C(O)C[C@]12O[C@@H]3[C@@H](O)[C@@H](O)CN[C@@H]3[C@H]1CN[C@@H]2C(=O)O (relative stereo) |  |  | inactive |  |  |  |
| O=C(O)C[C@]12O[C@@H]3CCCCO[C@@H]3[C@H]1CN[C@@H]2C(=O)O | inactive | inactive | Active | inactive |  |  |
| O=C(O)C[C@]12O[C@@H]3C=CCCO[C@@H]3[C@H]1CN[C@@H]2C(=O)O (relative stereo) |  |  | Active |  |  |  |
| O=C(O)C[C@]12O[C@@H]3[C@@H](O)[C@@H](O)CCN[C@@H]3[C@H]1CN[C@@H]2C(=O)O (relative stereo) |  |  | inactive |  |  |  |
| O=C(O)C[C@]12O[C@@H]3[C@@H](O)[C@@H](O)CCO[C@@H]3[C@H]1CN[C@@H]2C(=O)O | inactive | inactive | Active | inactive |  |  |
| O=C(O)C[C@]12O[C@@H]3C=CCO[C@@H]3[C@H]1CN[C@@H]2C(=O)O (relative stereo) |  |  | inactive |  |  |  |
| O=C(O)C[C@]12O[C@@H]3C=CCN[C@@H]3[C@H]1CN[C@@H]2C(=O)O (relative stereo) |  |  | inactive |  | 52 | 31 |
| O=C(O)C[C@]12O[C@@H]3[C@@H](O)[C@@H](O)CO[C@@H]3[C@H]1CN[C@@H]2C(=O)O | inactive | inactive | inactive | inactive |  |  |
| O=C(O)C[C@]12O[C@@H]3C=CCCN[C@@H]3[C@H]1CN[C@@H]2C(=O)O (relative stereo) |  |  | inactive |  |  |  |
